Legend:
[1] = biological target: T1, Peroxisome proliferator-activated receptor delta (Homo sapiens, UniProt Q03181); test: Agonist activity at Gal4-fused human PPARdelta […] binding domain expressed in HEK293 cells by luciferase reporter gene assay; format: cell-based
T1 sequence (Q03181 whole entry): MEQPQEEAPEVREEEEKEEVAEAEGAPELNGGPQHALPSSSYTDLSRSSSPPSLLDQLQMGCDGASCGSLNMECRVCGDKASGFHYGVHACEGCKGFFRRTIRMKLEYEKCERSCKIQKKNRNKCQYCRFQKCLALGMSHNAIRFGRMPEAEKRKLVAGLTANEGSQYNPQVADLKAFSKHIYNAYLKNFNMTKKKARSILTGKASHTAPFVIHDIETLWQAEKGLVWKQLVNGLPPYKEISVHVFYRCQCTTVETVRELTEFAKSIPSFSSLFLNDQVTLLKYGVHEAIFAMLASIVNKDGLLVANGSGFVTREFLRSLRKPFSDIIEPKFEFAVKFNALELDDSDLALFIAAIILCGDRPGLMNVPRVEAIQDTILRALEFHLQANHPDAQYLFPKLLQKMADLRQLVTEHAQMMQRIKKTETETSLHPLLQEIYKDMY

[2] = biological target: T2, Peroxisome proliferator-activated receptor gamma (Homo sapiens, UniProt P37231); test: Agonist activity at Gal4-fused human PPARgamma […] binding domain expressed in HEK293 cells by luciferase reporter gene assay; format: cell-based
T2 sequence (P37231 whole entry): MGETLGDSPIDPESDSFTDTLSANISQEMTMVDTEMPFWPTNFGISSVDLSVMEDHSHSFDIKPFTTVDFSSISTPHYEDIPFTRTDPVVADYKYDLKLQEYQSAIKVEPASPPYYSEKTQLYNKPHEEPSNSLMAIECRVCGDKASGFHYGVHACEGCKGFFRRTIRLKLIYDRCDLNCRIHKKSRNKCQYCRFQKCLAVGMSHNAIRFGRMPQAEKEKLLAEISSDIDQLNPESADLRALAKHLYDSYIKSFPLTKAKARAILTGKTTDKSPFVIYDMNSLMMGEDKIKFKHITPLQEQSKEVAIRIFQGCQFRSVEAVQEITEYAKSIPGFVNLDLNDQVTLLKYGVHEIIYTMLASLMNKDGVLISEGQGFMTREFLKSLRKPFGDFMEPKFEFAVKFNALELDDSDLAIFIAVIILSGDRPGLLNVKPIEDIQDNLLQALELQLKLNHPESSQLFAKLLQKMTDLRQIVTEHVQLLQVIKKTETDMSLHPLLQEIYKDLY

[3] = biological target: T3, Peroxisome proliferator-activated receptor alpha (Homo sapiens, UniProt Q07869); test: Agonist activity at Gal4-fused human PPARalpha […] binding domain expressed in HEK293 cells by luciferase reporter gene assay; format: cell-based
T3 sequence (Q07869 whole entry): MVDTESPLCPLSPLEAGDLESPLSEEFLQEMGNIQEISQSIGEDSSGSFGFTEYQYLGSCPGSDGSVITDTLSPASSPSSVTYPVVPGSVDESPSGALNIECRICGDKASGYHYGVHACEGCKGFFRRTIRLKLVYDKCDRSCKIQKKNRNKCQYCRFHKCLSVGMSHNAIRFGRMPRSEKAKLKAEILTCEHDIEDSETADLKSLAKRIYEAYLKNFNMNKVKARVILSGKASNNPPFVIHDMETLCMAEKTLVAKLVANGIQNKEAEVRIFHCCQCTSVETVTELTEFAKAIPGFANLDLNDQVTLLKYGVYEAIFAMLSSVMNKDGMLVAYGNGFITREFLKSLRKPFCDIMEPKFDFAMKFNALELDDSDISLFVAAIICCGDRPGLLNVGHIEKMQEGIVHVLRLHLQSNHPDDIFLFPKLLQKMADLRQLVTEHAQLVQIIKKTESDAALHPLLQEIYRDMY

[4] = biological target: T1, Peroxisome proliferator-activated receptor delta; test: Induction of PPARdelta-mediated PDK4 mRNA upregulation in human myoblast after 24 hrs
In short: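 Myoblasts isolated from human vastus lateralis skeletal muscle by enzymatic digestion, then differentiated into myotubes for 7 days in 2% horse serum. Myotubes were exposed to compound for 24 h, and fold induction of PDK4 mRNA was measured. EC50 was taken from the dose–response curve, with GW501516 run as the reference agonist.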

[5] = Lipophilicity, log D of the compound; format: physicochemical; conditions: octanol/water

Compound	EC50 [1]	EC50 [2]	EC50 [3]	EC50 [4]	logD [5]
Cc1cc(CN2CCCC2C(=O)Nc2ccc(Cl)cc2Cl)ccc1OCC(=O)O (stereo not given)	1600 nM				
Cc1cc(CN2CCC(C(=O)Nc3ccc(Cl)cc3Cl)C2)ccc1OCC(=O)O (stereo not given)	1000 nM				
Cc1cc(CN2Cc3ccccc3C2C(=O)Nc2ccccc2)ccc1OCC(=O)O (stereo not given)	> 60000 nM				
Cc1cc(CN2Cc3ccccc3C2C(=O)O)ccc1OCC(=O)O (stereo not given)	> 20000 nM				
Cc1cc(CN2Cc3ncccc3CC2C(=O)Nc2ccc(Cl)cc2Cl)ccc1OCC(=O)O (racemic)	500 nM				

The remaining lines, values ahead:

EC50 [1]	EC50 [2]	EC50 [3]	EC50 [4]	logD [5]	Compound
320 nM					Cc1cc(CN2Cc3ccccc3C2C(=O)Nc2cc(Cl)ccc2Cl)ccc1OCC(=O)O (stereo not given)
2500 nM					Cc1cc(CN2Cc3ccccc3C2C(=O)Nc2ccc(Cl)cc2)ccc1OCC(=O)O (stereo not given)
5 nM	> 20000 nM	2500 nM	15 nM	2.4	Cc1cc(CN2Cc3ccccc3C[C@H]2C(=O)Nc2ccc(Cl)cc2Cl)ccc1OCC(=O)O
0.5 nM	800 nM	1250 nM			Cc1cc(CN2Cc3ccccc3C[C@@H]2C(=O)Nc2ccc(Cl)cc2Cl)ccc1OCC(=O)O
25 nM	> 30000 nM	> 30000 nM		2.6	Cc1cc(CN2Cc3ccccc3C2C(=O)Nc2ccc(Cl)cc2Cl)ccc1OCC(=O)O (racemic)
10 nM	2700 nM	6300 nM	70 nM	2.6	Cc1cc(CN2CCc3ccccc3C2C(=O)Nc2ccc(Cl)cc2Cl)ccc1OCC(=O)O (racemic)
2000 nM					Cc1cc(CN2Cc3cccnc3CC2C(=O)Nc2ccc(Cl)cc2Cl)ccc1OCC(=O)O (racemic)

Source: ChEMBL document CHEMBL1641418, “Discovery of isoindoline and tetrahydroisoquinoline derivatives as potent, selective PPARδ agonists” (Bioorg Med Chem Lett, 2011)
